Published values of several laboratories.

The IC50 of `C[C@@H]1[C@H](O)[C@@H](C)/C=C/C=C/C=C/C=C/C=C/C=C/C=C/[C@H](O[C@@H]2O[C@H](C)[C@@H](O)[C@H](N)[C@@H]2O)C[C@@H]2O[C@](O)(C[C@@H](O)C[C@@H](O)[C@H](O)CC[C@@H](O)C[C@@H](O)CC(=O)O[C@H]1C)C[C@H](O)[C@H]2C(=O)O` is reported as 0.28 µM (Leishmania amazonensis; parasite growth, MTT; promastigote).
With `NCC(=O)Nc1ccccc1/N=c1\cc(-c2ccc3c(c2)OCO3)oc2ccccc12` the inhibition was 1.26% (NCI-H1975; cell growth or viability, CCK-8; 1 µM).
The IC50 of `COc1cccc(NC(=O)Nc2nc3cc(-c4ccc5ncn(CCN6CCOCC6)c(=O)c5c4)ccc3s2)c1` is reported as > 20 µM (NCI-H1975; cell growth or viability, MTT; 72 h).
For `CCCCn1cnc2ccc(-c3ccc(NC(=O)C4CCCCC4)nc3)cc2c1=O`, the IC50 was 1.6 µM (NCI-H1975; cell growth or viability, CCK-8; 72 h).
`NCCC(=O)Nc1ccc(/N=c2\cc(-c3ccc4c(c3)OCO4)oc3ccccc23)cc1` gave an inhibition of 0.71% (NCI-H1975; cell growth or viability, CCK-8; 1 µM).
`CCCCC(=O)Nc1ccc(-c2ccc3ncn(CCC(C)C)c(=O)c3c2)cn1` has an IC50 of 0.54 µM (NCI-H1975; cell growth or viability, CCK-8; 72 h).
The IC50 of `COc1cccc(NC(=O)Nc2nc3cc(-c4ccc5ncn(Cc6ccccc6)c(=O)c5c4)ccc3s2)c1` is reported as > 20 µM (NCI-H1975; cell growth or viability, MTT; 72 h).
For `COc1ccc2/c(=N/c3ccccc3NC(=O)[C@@H](N)C(C)(C)C)cc(-c3ccc4c(c3)OCCO4)oc2c1`, the inhibition was 4.59% (NCI-H1975; cell growth or viability, CCK-8; 1 µM).
`Nc1nc2c(ncn2COCCO)c(=O)[nH]1` gave an IC50 of 0.22 µM (Human alphaherpesvirus 2; viral replication, inhibitor, qPCR; Vero).
`CCCCn1cnc2ccc(-c3ccc(NC(=O)CCC)nc3)cc2c1=O` gave an IC50 of 1.27 µM (NCI-H1975; cell growth or viability, CCK-8; 72 h).
`COc1cccc(NC(=O)Nc2nc3cc(-c4ccc5ncn(CCC6CCCCC6)c(=O)c5c4)ccc3s2)c1` gave an IC50 of > 20 µM (NCI-H1975; cell growth or viability, MTT; 72 h).
With `COCCC(=O)Nc1ccccc1/N=c1\cc(-c2ccc3c(c2)OCO3)oc2ccccc12` the inhibition was 3.84% (NCI-H1975; cell growth or viability, CCK-8; 1 µM).
With `CCCCn1cnc2ccc(-c3ccc(NC(=O)Nc4ccc(OC)cc4)nc3)cc2c1=O` the IC50 was > 10 µM (NCI-H1975; cell growth or viability, CCK-8; 72 h).
For `CC(C)NC(=O)Nc1nc2cc(-c3ccc4ncn(Cc5ccccc5)c(=O)c4c3)ccc2s1`, the IC50 was 5.54 µM (NCI-H1975; cell growth or viability, MTT; 72 h).
The IC50 of `CCCC(C)C(=O)Nc1ccc(-c2ccc3ncn(CCC)c(=O)c3c2)cn1` (stereo not shown) is reported as 2.76 µM (NCI-H1975; cell growth or viability, CCK-8; 72 h).
With `C[C@H](N)C(=O)Nc1ccccc1/N=c1\cc(-c2ccc3c(c2)OCCO3)oc2c([N+](=O)[O-])cccc12` the inhibition was 1.15% (NCI-H1975; cell growth or viability, CCK-8; 1 µM).
